Data: ChEMBL document CHEMBL2203116, “Synthesis and evaluation of novel carbon-11 labeled oxopurine analogues for positron emission tomography imaging of translocator protein (18 kDa) in peripheral organs” (J Med Chem, 2011)

Tests used:
Kidney [1] = test: Drug uptake in Sprague-Dawley rat kidney at 0.15 nmol, iv after 27.5 mins by PET scanning; assay type: ADME, organism-based; conditions: in vivo
Outline: (§1)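 Male Sprague-Dawley rats (6–8 weeks old), isoflurane-anesthetized, prone. ROIs on lung, heart, kidney, liver, small intestine and cardiac blood pool. Uptake decay-corrected to injection time and expressed as SUV (body-weight normalized). n = 4, mean ± SD.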

Blood [2] = test: Biodistribution in Sprague-Dawley rat blood at 0.19 nmol, iv by gamma counting; assay type: ADME, organism-based; conditions: in vivo
Outline: (§2)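 Male Sprague-Dawley rats were given intratracheal LPS (E. coli O127:B8, 5.0 mg/kg in 50 μL saline) or 50 μL saline vehicle 24 h before tracer. [11C]Radioligand (16 MBq/200 μL, 0.19 nmol) in saline was injected via the tail vein. Rats were killed at 30 min (n = 4 per group). Tissues were weighed and gamma-counted, expressed as decay-corrected %ID/g.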

Kidney [3] = test: Drug uptake in Sprague-Dawley rat kidney at 0.15 nmol, iv up to 30 mins by PET scanning; assay type: ADME, organism-based; conditions: in vivo, 0.5 h; outline: as §1
[4] = Metabolic stability in Sprague-Dawley rat kidney assessed as unchanged compound at 0.32 nmol, iv after 30 mins by analytical radio- HPLC; assay type: ADME, organism-based; conditions: read-out: Stability
Outline: (§3)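 Rats (n = 3) given radioligand iv (37 MBq/100 μL, 0.32 nmol) and killed at 30 min. Heart and kidney homogenized in ice-cold MeCN/H2O 4/6, centrifuged 15000 rpm for 1 min at 4 °C. Supernatant run on analytical radio-HPLC (C18, MeCN/H2O 4/6). Percent parent = parent peak area over total peak areas, decay-corrected. Mean ± SD.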

Muscle tissue [5] = test: Biodistribution in LPS-treated Sprague-Dawley rat muscle at 0.19 nmol, iv by gamma counting; assay type: ADME, organism-based; conditions: in vivo; outline: as §2
Lung [6] = test: Drug uptake in Sprague-Dawley rat lung at 0.15 nmol, iv after 27.5 mins by PET scanning; assay type: ADME, organism-based; conditions: in vivo; outline: as §1
Lung [7] = test: Biodistribution in LPS-treated Sprague-Dawley rat lung at 0.19 nmol, iv by gamma counting; assay type: ADME, organism-based; conditions: in vivo; outline: as §2
Heart [8] = test: Drug uptake in Sprague-Dawley rat heart at 0.15 nmol, iv after 27.5 mins by PET scanning; assay type: ADME, organism-based; conditions: in vivo
Outline: (§4)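 Isoflurane-anesthetized male Sprague-Dawley rats lay prone and received an iv bolus of [11C]radioligand in 200 μL. 3D list-mode emission scans ran 30 min from injection. Regions of interest were drawn on the organs and cardiac blood pool. Uptake was decay-corrected to injection time and expressed as SUV (normalized to injected radioactivity and body weight). Values are mean of n = 4.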

Kidney [9] = test: Drug uptake in Sprague-Dawley rat kidney at 0.15 nmol, iv after 2 mins by PET scanning; assay type: ADME, organism-based; conditions: in vivo; outline: as §1
Spleen = test: Biodistribution in Sprague-Dawley rat spleen at 0.19 nmol, iv by gamma counting; assay type: ADME, organism-based; conditions: in vivo; outline: as §2
Liver [10] = test: Drug uptake in Sprague-Dawley rat liver at 0.15 nmol, iv pretreated with unlabeled AC-5216 measured after 27.5 mins by PET scanning relative to control; assay type: ADME, organism-based; conditions: in vivo
Outline: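 Male Sprague-Dawley rats, 6-8 weeks, isoflurane-anesthetized. A blocking TSPO ligand (1.0 mg/kg, in 300 μL saline with 10% ethanol and 5% polysorbate 80) was injected 1 min before iv radioligand (16-18 MBq/200 μL). Liver ROI as decay-corrected SUV (injected activity, body weight), 27.5-min value versus controls; n = 4.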

Lung [11] = test: Drug uptake in Sprague-Dawley rat lung at 0.15 nmol, iv after 30 mins by PET scanning; assay type: ADME, organism-based; conditions: in vivo, 0.5 h; outline: as §1
Heart [12] = test: Biodistribution in Sprague-Dawley rat heart at 0.19 nmol, iv by gamma counting; assay type: ADME, organism-based; conditions: in vivo; outline: as §2
Rattus norvegicus [13] = test: Biodistribution in Sprague-Dawley rat small intestine at 0.19 nmol, iv by gamma counting; assay type: ADME, organism-based; conditions: in vivo; outline: as §2
Liver [14] = test: Biodistribution in LPS-treated Sprague-Dawley rat liver at 0.19 nmol, iv by gamma counting; assay type: ADME, organism-based; conditions: in vivo; outline: as §2
Lung [15] = test: Drug uptake in Sprague-Dawley rat lung at 0.15 nmol, iv pretreated with unlabeled AC-5216 by PET scanning; assay type: ADME, organism-based; conditions: in vivo; outline: as §1
Pancreas = test: Biodistribution in LPS-treated Sprague-Dawley rat pancreas at 0.19 nmol, iv by gamma counting; assay type: ADME, organism-based; conditions: in vivo; outline: as §2
[16] = Metabolic stability in Sprague-Dawley rat heart assessed as unchanged compound at 0.32 nmol, iv after 30 mins by analytical radio- HPLC; assay type: ADME, organism-based; conditions: read-out: Stability; outline: as §3
Brain [17] = test: Biodistribution in Sprague-Dawley rat brain at 0.19 nmol, iv by gamma counting; assay type: ADME, organism-based; conditions: in vivo; outline: as §2
Lung [18] = test: Biodistribution in Sprague-Dawley rat lung at 0.19 nmol, iv by gamma counting; assay type: ADME, organism-based; conditions: in vivo; outline: as §2
Adrenal [19] = test: Biodistribution in Sprague-Dawley rat adrenal at 0.19 nmol, iv by gamma counting; assay type: ADME, organism-based, Adrenal tissue; conditions: in vivo; outline: as §2
Kidney [20] = test: Biodistribution in LPS-treated Sprague-Dawley rat kidney at 0.19 nmol, iv by gamma counting; assay type: ADME, organism-based; conditions: in vivo; outline: as §2
Liver [21] = test: Drug uptake in Sprague-Dawley rat liver at 0.15 nmol, iv pretreated with unlabeled (R)-PK11195 measured after 27.5 mins by PET scanning relative to control; assay type: ADME, organism-based; conditions: in vivo
Outline: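 Male Sprague-Dawley rats, 6-8 weeks old, under isoflurane, prone. An unlabeled TSPO blocking ligand (3.0 mg/kg) was injected 1 min before the iv radioligand (16-18 MBq/200 μL). A liver ROI was decay-corrected and expressed as SUV normalized to injected activity and body weight. The 27.5-min value was compared with unblocked controls; n = 4.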

Blood [22] = test: Biodistribution in LPS-treated Sprague-Dawley rat blood at 0.19 nmol, iv by gamma counting; assay type: ADME, organism-based; conditions: in vivo; outline: as §2
[23] = Metabolic stability in Sprague-Dawley rat plasma assessed as unchanged compound at 0.32 nmol, iv after 30 mins by analytical radio- HPLC; assay type: ADME, organism-based; conditions: read-out: Stability
Intestine = test: Drug uptake in Sprague-Dawley rat small intestine at 0.15 nmol, iv up to 30 mins by PET scanning; assay type: ADME, organism-based; conditions: in vivo, 0.5 h; outline: as §1
Muscle tissue [24] = test: Biodistribution in Sprague-Dawley rat muscle at 0.19 nmol, iv by gamma counting; assay type: ADME, organism-based; conditions: in vivo; outline: as §2
Heart [25] = test: Drug uptake in Sprague-Dawley rat heart at 0.15 nmol, iv pretreated with unlabeled (R)-PK11195 by PET scanning; assay type: ADME, organism-based; conditions: in vivo
Outline: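 Isoflurane-anesthetized Sprague-Dawley rats underwent 30-min PET after iv [11C]radioligand, with unlabeled blocker given iv 1 min before tracer. Blockers were (R)-PK11195 at 3.0 mg/kg or AC-5216 at 1.0 mg/kg in 300 μL saline with 10% ethanol and 5% polysorbate 80. Regional uptake was decay-corrected SUV (n = 4).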

Adrenal [26] = test: Biodistribution in LPS-treated Sprague-Dawley rat adrenal at 0.19 nmol, iv by gamma counting; assay type: ADME, organism-based, Adrenal tissue; conditions: in vivo; outline: as §2
Kidney [27] = test: Biodistribution in Sprague-Dawley rat kidney at 0.19 nmol, iv by gamma counting; assay type: ADME, organism-based; conditions: in vivo; outline: as §2
Liver [28] = test: Drug uptake in Sprague-Dawley rat liver at 0.15 nmol, iv after 27.5 mins by PET scanning; assay type: ADME, organism-based; conditions: in vivo; outline: as §1
Brain [29] = test: Biodistribution in LPS-treated Sprague-Dawley rat brain at 0.19 nmol, iv by gamma counting; assay type: ADME, organism-based; conditions: in vivo; outline: as §2
Blood [30] = test: Drug uptake in Sprague-Dawley rat cardiac blood pool at 0.15 nmol, iv after 2 mins by PET scanning; assay type: ADME, organism-based; conditions: in vivo; outline: as §4
[31] = Metabolic stability in Sprague-Dawley rat liver assessed as unchanged compound at 0.32 nmol, iv after 30 mins by analytical radio- HPLC; assay type: ADME, organism-based; conditions: read-out: Stability
Rattus norvegicus [32] = test: Biodistribution in LPS-treated Sprague-Dawley rat small intestine at 0.19 nmol, iv by gamma counting; assay type: ADME, organism-based; conditions: in vivo; outline: as §2

## CCN(Cc1ccncc1)C(=O)Cn1c(=O)n([11CH3])c2cnc(-c3ccccc3)nc21
Kidney [1]
  SUV: 1
Blood [2]
  Drug uptake: 0.06 % ID/g
Kidney [3]
  Drug uptake: Active
[4]
  remaining at 0.5 h: 94.7%
Muscle tissue [5]
  Drug uptake: 0.1 % ID/g
Lung [6]
  SUV: 0.5
Lung [7]
  Drug uptake: 3.54 % ID/g
Heart [8]
  SUV: 0.9
Kidney [9]
  SUV: 3.3
Spleen
  Drug uptake: 1.88 % ID/g
Liver [10]
  fold change (FC): 1.5
Lung [11]
  Drug uptake: Active
Heart [12]
  Drug uptake: 2.1 % ID/g
Rattus norvegicus [13]
  Drug uptake: 1.57 % ID/g
Liver [14]
  Drug uptake: 1.03 % ID/g
Lung [15]
  Drug uptake: Not Active
Pancreas
  Drug uptake: 0.37 % ID/g
[16]
  remaining at 0.5 h: 93.8%
Brain [17]
  Drug uptake: 0.02 % ID/g
Lung [18]
  Drug uptake: 1.65 % ID/g
Adrenal [19]
  Drug uptake: 7.49 % ID/g
Kidney [20]
  Drug uptake: 1.97 % ID/g
Liver [21]
  fold change (FC): 1.5
Blood [22]
  Drug uptake: 0.08 % ID/g
[23]
  remaining at 0.5 h: 23.4%
Intestine
  Drug uptake: Active
Muscle tissue [24]
  Drug uptake: 0.11 % ID/g
Heart [25]
  Drug uptake: Not Active
Adrenal [26]
  Drug uptake: 5.27 % ID/g
Kidney [27]
  Drug uptake: 1.78 % ID/g
Liver [28]
  SUV: 0.5
Brain [29]
  Drug uptake: 0.02 % ID/g
Blood [30]
  SUV: 3
[31]
  remaining at 0.5 h: 43.6%
Rattus norvegicus [32]
  Drug uptake: 2.68 % ID/g
